Each structure is given as a SMILES string.

What all share (type): cell-based
Holding throughout (set-up): scale not given: the % may be the effect or the level left

For assay [1], the system named is CHO. Kind of assay: Reduction of human PS1 delta exon9 mutant-induced amyloid beta-40 level in CHO cells overexpressing human APP751 at 250 nM after 24 hrs by liquid phase electrochemiluminescence assay relative to control. In outline: (§1)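 APP751 CHO cells stably expressing PS1-ΔExon9, PS1-L166P or PS1-WT, cultured in parallel in serum-containing medium. Treated 24 h with increasing γ-secretase inhibitor concentrations or DMSO. Conditioned-media Abeta40/Abeta42 quantified by LPECL against synthetic peptide standards (16–2000 pg/ml). Duplicates normalized to DMSO. n = 3, one-way ANOVA with Dunnett's test versus PS1-WT.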

The subject of assay [2] is Presenilin-1 (Homo sapiens), P49768 [L166P]. Kind of assay: Reduction of human PS1 L166P mutant-induced amyloid beta40 level in CHO cells overexpressing human APP751 at 500 nM after 24 hrs by liquid phase electrochemiluminescence assay relative to control. In outline:
as §1

Assay [3] deals with CHO. Kind of assay: Reduction of human PS1 delta exon9 mutant-induced amyloid beta-42 level in CHO cells overexpressing human APP751 at 250 nM after 24 hrs by liquid phase electrochemiluminescence assay relative to control. In outline: as §1
Assay [4] has as its target Presenilin-1 (Homo sapiens) (UniProt P49768). The assay is described as follows: Reduction of human wild type PS1-induced amyloid beta-42 level in CHO cells overexpressing human APP751 at 250 nM after 24 hrs by liquid phase electrochemiluminescence assay relative to control.
Assay [5] has as its system Presenilin-1 (Homo sapiens), P49768 [L166P]. The assay is described as follows: Reduction of human PS1 L166P mutant-induced amyloid beta-40 level in CHO cells overexpressing human APP751 at 250 nM after 24 hrs by liquid phase electrochemiluminescence assay relative to control. In outline: as §1
In assay [6] the target is Presenilin-1 (Homo sapiens) (UniProt P49768). Kind of assay: Reduction of human wild type PS1-induced amyloid beta-40 level in CHO cells overexpressing human APP751 at 500 nM after 24 hrs by liquid phase electrochemiluminescence assay relative to control.
Assay [7] relates to CHO. The assay is described as follows: Reduction of human PS1 delta exon9 mutant-induced amyloid beta-40 level in CHO cells overexpressing human APP751 at 500 nM after 24 hrs by liquid phase electrochemiluminescence assay relative to control. In outline: as §1
Assay [8] deals with CHO. Kind of assay: Reduction of human PS1 delta exon9 mutant-induced amyloid beta-42 level in CHO cells overexpressing human APP751 at 500 nM after 24 hrs by liquid phase electrochemiluminescence assay relative to control.
The target in assay [9] is Presenilin-1 (Homo sapiens) (UniProt P49768). Kind of assay: Reduction of human wild type PS1-induced amyloid beta-40 level in CHO cells overexpressing human APP751 at 250 nM after 24 hrs by liquid phase electrochemiluminescence assay relative to control.
For assay [10] the target is unchanged. The assay is described as follows: Reduction of human wild type PS1-induced amyloid beta-40 level in CHO cells overexpressing human APP751 at 100 nM after 24 hrs by liquid phase electrochemiluminescence assay relative to control.
In assay [11] the test system is Presenilin-1 (Homo sapiens), P49768 [L166P]. Kind of assay: Reduction of human PS1 L166P mutant-induced amyloid beta-42 level in CHO cells overexpressing human APP751 at 250 nM after 24 hrs by liquid phase electrochemiluminescence assay relative to control. In outline: as §1
Assay [12] has the same test system. The assay is described as follows: Reduction of human PS1 L166P mutant-induced amyloid beta-42 level in CHO cells overexpressing human APP751 at 100 nM after 24 hrs by liquid phase electrochemiluminescence assay relative to control. In outline:
as §1

For assay [13], the target named is Presenilin-1 (Homo sapiens) (UniProt P49768). The assay is described as follows: Reduction of human wild type PS1-induced amyloid beta-42 level in CHO cells overexpressing human APP751 at 500 nM after 24 hrs by liquid phase electrochemiluminescence assay relative to control.
The target is the same in assay [14]. The assay is described as follows: Reduction of human wild type PS1-induced amyloid beta-42 level in CHO cells overexpressing human APP751 at 100 nM after 24 hrs by liquid phase electrochemiluminescence assay relative to control.
Assay [15] concerns CHO. Kind of assay: Reduction of human PS1 delta exon9 mutant-induced amyloid beta-40 level in CHO cells overexpressing human APP751 at 100 nM after 24 hrs by liquid phase electrochemiluminescence assay relative to control. In outline:
as §1

For assay [16], the system named is Presenilin-1 (Homo sapiens), P49768 [L166P]. Kind of assay: Reduction of human PS1 L166P mutant-induced amyloid beta-40 level in CHO cells overexpressing human APP751 at 100 nM after 24 hrs by liquid phase electrochemiluminescence assay relative to control. In outline:
as §1

The test system is the same in assay [17]. The assay is described as follows: Reduction of human PS1 L166P mutant-induced amyloid beta-42 level in CHO cells overexpressing human APP751 at 500 nM after 24 hrs by liquid phase electrochemiluminescence assay relative to control. Summed up:
as §1

Assay [18] concerns CHO. Kind of assay: Reduction of human PS1 delta exon9 mutant-induced amyloid beta-42 level in CHO cells overexpressing human APP751 at 100 nM after 24 hrs by liquid phase electrochemiluminescence assay relative to control. In outline: as §1

As to `CC(C)C[C@H](NC(=O)C(Cc1ccccc1)C[C@@H](O)[C@H](Cc1ccccc1)NC(=O)OC(C)(C)C)C(=O)N[C@@H](Cc1ccccc1)C(N)=O` (single isomer, unassigned), the Activity in the assay on CHO [1] was determined as 54%; in assay [2], 13.1%; with CHO [3], 54.5%; in [4], 3.28%; in assay [5], 20.6%; in [6], 1.92%. Besides, the Activity with CHO [7] was found to be 33.4%; in the assay with CHO [8], 34.1%; in assay [9], 2.95%; in [10], 8.1%; in assay [11], 44.1%; in assay [12], 62.3%. Moreover, the Activity in [13] stood at 2.59%; in assay [14], 11.3%; in the assay with CHO [15], 86.3%; in assay [16], 41.5%; in assay [17] it was 34.2%; in the assay with CHO [18], 98.3%.

Values taken from ChEMBL document CHEMBL1156480, “Insensitivity to Abeta42-lowering nonsteroidal anti-inflammatory drugs and gamma-secretase inhibitors is common among aggressive presenilin-1 mutations” (J Biol Chem, 2007).
